RGS4 pot: RGS4 potentiation or activation. HEK293 M3R/inducible RGS4, carbachol calcium flux Fluo4; hits give low values. B-score at 10 µM. 0.92% of 310,000 active. AID 463111;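 active means B-score of the integrated calcium signal more than 4 SD below the library mean, with starting fluorescence not abnormally high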;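 further: negative B-score means reduced calcium response which marks RGS4 activation or potentiation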
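Assay system: HEK293 FlpIn-TREx cells, stable M3R, doxycycline-inducible RGS4 / Probe or stimulus: carbachol, ECmax concentration / Times: overnight RGS4 induction, 30 min dye load 37 °C, 20 min compound RT / Signal: kinetic calcium fluorescence imaging with Fluo4-AM dye, 2 µM / Measure: Agonist-evoked peak-minus-minimum fluorescence over baseline, integrated ratio, B score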
RGS4 block: human RGS4 inhibition; P49798; HEK293 M3R/RGS4 inducible, Fluo-4 calcium flux; hits give high values; triggered by carbachol at its EC20; B-score at 10 µM; 0.45% of 310,000 active; AID 463165;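 active means B-score, a plate-corrected calcium signal, over three deviations above library mean, with baseline fluorescence within five deviations of library mean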;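 further: RGS4 expression induced by doxycycline in cells with stable M3 receptor; B-score is computed from the integrated fluorescence ratio over baseline after carbachol; higher B-score means a larger calcium signal and so more RGS4 inhibition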
Target sequence (P49798 whole entry, looked up): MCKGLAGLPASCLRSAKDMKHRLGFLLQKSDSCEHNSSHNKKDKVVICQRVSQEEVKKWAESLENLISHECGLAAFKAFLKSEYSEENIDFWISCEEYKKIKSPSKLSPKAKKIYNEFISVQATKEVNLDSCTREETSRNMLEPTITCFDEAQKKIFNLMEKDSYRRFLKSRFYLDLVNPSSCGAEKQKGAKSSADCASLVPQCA
MrgX1 ag: activates human MrgX1 receptor signaling; 0.44% of 310,000 active; B-score at 10 µM; MrgX1-HEK293 cells, Fluo-4 calcium fluorescence, agonist mode; hits give high values;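 active means calcium response B-score plate-corrected fluorescence ratio at least 3 library SD, with starting fluorescence B-score inside 5 SD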
Target sequence (Q96LB2 whole entry, looked up): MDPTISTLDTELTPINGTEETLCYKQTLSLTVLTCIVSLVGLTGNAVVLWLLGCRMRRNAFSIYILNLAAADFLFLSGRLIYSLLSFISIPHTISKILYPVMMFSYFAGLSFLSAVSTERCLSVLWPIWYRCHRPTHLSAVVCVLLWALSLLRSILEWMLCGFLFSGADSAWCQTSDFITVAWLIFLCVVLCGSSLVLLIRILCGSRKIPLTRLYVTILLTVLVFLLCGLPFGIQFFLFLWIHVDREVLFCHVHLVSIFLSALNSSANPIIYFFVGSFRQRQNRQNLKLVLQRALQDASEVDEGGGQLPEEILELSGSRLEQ
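Test system: HEK293 cells stably expressing human MrgX1 receptor; amount: 15,000 cells per well; doses: compound delivered in addition one of three; times: overnight plating before 1 h dye loading; detection: Fluo-4 NW calcium-flux fluorescence, kinetic read; read-out basis: B-scored fluorescence response ratio; controls: positive and negative controls per plate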
MrgX1 allo act: human MrgX1 positive allosteric modulation, primary screen | Q96LB2 | MrgX1-HEK293, Fluo-4 calcium flux, FDSS; hits give high values | B-score at 10 µM | 0.63% of 310,000 active | AID 588675;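 active means plate-corrected calcium response at least 3 library SD above typical, normal starting fluorescence, not activating the receptor alone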;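 further: compound read alongside a low EC10 to EC30 dose of BAM8-22 agonist; peak minus trough fluorescence over baseline measured at the second addition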
MrgX1 antag: blocks BAM8-22 activation of human MrgX1 receptor; B-score at 10 µM; 1.3% of 310,000 active; AID 588676; MRGX1-HEK293 calcium flux, Fluo-4, BAM8-22 antagonism; hits give low values; Q96LB2;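 active means calcium-response B-score plate-corrected more than 3 library SD below zero, starting fluorescence within 5 deviations, no agonist response on first addition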;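 further: peak minus trough fluorescence over baseline after final BAM8-22 challenge near maximal dose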
RGS4 act valid: confirmation of RGS4 activators; shares compounds with RGS4 pot; HEK293 M3R/RGS4 inducible, carbachol calcium flux Fluo4; inhibition, % at 10 µM; 89% of 1,100 active;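 active means inhibition above 3 SD of the buffer control wells, cut at about 41% in these data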;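 further: signal is the integrated peak-minus-minimum Fluo4 fluorescence over baseline ratio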
M3R Ca counter: activity in cells without induced RGS4 expression; shares compounds with RGS4 pot; HEK293 M3R non-induced RGS4, Fluo4 calcium flux; after carbachol challenge at its EC90; inhibition, % at 10 µM; 82% of 1,100 active; AID 602283;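 active means inhibition exceeding 3 SD of buffer-only control wells, cut at about 26% in these data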;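 further: percent drop in integrated peak-minus-baseline over baseline Fluo4 ratio after carbachol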
The depositor's hits bear a star; ! = not confirmed by another sample. A selection: hits, their analogues and other compounds. The true share with any hit is near 3.5%.

Results for O=C1CCSc2ccc(Cl)cc2N1Cc1ccc(Cl)cc1 ?
RGS4 pot: -10*; RGS4 block: inactive; MrgX1 ag: inactive; MrgX1 allo act: inactive; MrgX1 antag: inactive; RGS4 act valid: 90*; M3R Ca counter: 86*

How did CNCC/C=C1/c2ccccc2CSc2ccccc21 do in these assays?
RGS4 pot: -8.6*; RGS4 block: inactive; MrgX1 ag: inactive; MrgX1 allo act: inactive; MrgX1 antag: inactive; RGS4 act valid: 92*; M3R Ca counter: 86*

Results for CCOC(=O)c1c(NC(=O)CSc2nnnn2-c2ccc3c(c2)OCCO3)sc(C)c1C ?
RGS4 pot: -9.5*; RGS4 block: inactive; MrgX1 ag: inactive; MrgX1 allo act: inactive; MrgX1 antag: inactive; RGS4 act valid: 84*; M3R Ca counter: 32*

What do the screens show for `C=CCOC(=O)C1=C[C@@H](c2csc3ccccc23)[C@H](CCCO)[C@@H](OCC)O1`?
RGS4 pot: inactive; RGS4 block: inactive; MrgX1 ag: inactive; MrgX1 allo act: inactive; MrgX1 antag: inactive

How did Cc1ccc(N/N=C(/Sc2nnnn2-c2ccccc2)C(=O)c2ccccc2)cc1 do in these assays?
RGS4 pot: -16*; RGS4 block: inactive; MrgX1 ag: inactive; MrgX1 allo act: inactive; MrgX1 antag: inactive; RGS4 act valid: 0; M3R Ca counter: 0

Results for COc1ccc(CN(C)C(=O)c2cc(-c3ccc(OC)c(OC)c3)nc3ccccc23)c(OC)c1 ?
RGS4 pot: -9*; RGS4 block: inactive; MrgX1 ag: inactive; MrgX1 allo act: inactive; MrgX1 antag: inactive; RGS4 act valid: 69*; M3R Ca counter: 84*

How did Cc1cc(-c2ccco2)n2c(nc3ccccc32)c1C#N do in these assays?
RGS4 pot: inactive; RGS4 block: inactive; MrgX1 ag: inactive; MrgX1 allo act: inactive; MrgX1 antag: inactive

Results for COC(=O)CSc1nc(SCc2ccccc2Cl)nc2c1CCCC2 ?
RGS4 pot: -8*; RGS4 block: inactive; MrgX1 ag: inactive; MrgX1 allo act: inactive; MrgX1 antag: inactive; RGS4 act valid: 48*; M3R Ca counter: 84*

What do the screens show for `CC(C)C(C)NC(=O)COc1ccc(S(=O)(=O)N2CCOCC2)cc1Cl` (configuration not stated)?
RGS4 pot: inactive; RGS4 block: inactive; MrgX1 ag: inactive; MrgX1 allo act: inactive; MrgX1 antag: inactive

How did COc1cc(C2C(C#N)=C(N)N(c3cccnc3)C3=C2C(=O)CC(C)(C)C3)ccc1O (configuration not stated) do in these assays?
RGS4 pot: inactive; RGS4 block: inactive; MrgX1 ag: inactive; MrgX1 allo act: inactive; MrgX1 antag: inactive

How did CCOc1ccccc1N1CCN(c2ncnc3scc(-c4ccc(OC)cc4)c23)CC1 do in these assays?
RGS4 pot: -11*; RGS4 block: inactive; MrgX1 ag: inactive; MrgX1 allo act: inactive; MrgX1 antag: inactive; RGS4 act valid: 90*; M3R Ca counter: 43*

How did CC(/C=N/n1c(-c2n[nH]c3c2CCC3)n[nH]c1=S)=C\c1ccco1 do in these assays?
RGS4 pot: -9*; RGS4 block: inactive; MrgX1 ag: inactive; MrgX1 allo act: inactive; MrgX1 antag: inactive; RGS4 act valid: 93*; M3R Ca counter: 90*

What do the screens show for `FC(F)(F)c1cccc(CN2CCC(c3cc(-c4cccs4)n[nH]3)CC2)c1`?
RGS4 pot: inactive; RGS4 block: inactive; MrgX1 ag: inactive; MrgX1 allo act: inactive; MrgX1 antag: inactive

How did CCCCc1nc2cc(C(=O)NCc3nccn3CC)ccc2o1 do in these assays?
RGS4 pot: -9.1*; RGS4 block: inactive; MrgX1 ag: inactive; MrgX1 allo act: inactive; MrgX1 antag: inactive; RGS4 act valid: 92*; M3R Ca counter: 78*

What do the screens show for `Cc1ccc(N=Cc2c(O)[nH]c3ccccc23)c([N+](=O)[O-])c1`?
RGS4 pot: inactive; RGS4 block: inactive; MrgX1 ag: inactive; MrgX1 allo act: inactive; MrgX1 antag: inactive

What do the screens show for `CCc1ccc([C@@H]2C[C@H]3CN(Cc4ccccc4OC)C(=O)[C@]34CCCN24)cc1`?
RGS4 pot: -9.5*; RGS4 block: inactive; MrgX1 ag: inactive; MrgX1 allo act: inactive; MrgX1 antag: inactive; RGS4 act valid: 79*; M3R Ca counter: 30*

Results for O=C(CCC1CCCCC1)N1CCN(Cc2ccc3c(c2)OCO3)CC1 ?
RGS4 pot: inactive; RGS4 block: inactive; MrgX1 ag: inactive; MrgX1 allo act: inactive; MrgX1 antag: inactive

How did COCCn1c(-c2ccc(Br)cc2)nc2oc3cc(OC)ccc3c(=O)c2c1=O do in these assays?
RGS4 pot: -8.3*; RGS4 block: inactive; MrgX1 ag: inactive; MrgX1 allo act: inactive; MrgX1 antag: inactive; RGS4 act valid: 0; M3R Ca counter: 0

How did CCN(CC)CCNC(C(=O)Nc1cccc(C(C)=O)c1)c1ccccc1 (configuration not stated) do in these assays?
RGS4 pot: -13*; RGS4 block: inactive; MrgX1 ag: inactive; MrgX1 allo act: inactive; MrgX1 antag: -5*; RGS4 act valid: 90*; M3R Ca counter: 45*

How did N=C1c2ccccc2CN1c1ccc(S(=O)(=O)N2CCCCC2)cc1 do in these assays?
RGS4 pot: -8.8*; RGS4 block: inactive; MrgX1 ag: inactive; MrgX1 allo act: inactive; MrgX1 antag: inactive; RGS4 act valid: 75*; M3R Ca counter: 36*

What do the screens show for `O=C(NC1CCCCC1)c1ccc2[nH]c(=O)c(=O)[nH]c2c1`?
RGS4 pot: inactive; RGS4 block: inactive; MrgX1 ag: inactive; MrgX1 allo act: inactive; MrgX1 antag: inactive

Results for CCCCn1c(-c2csc(CCC)c2)n[nH]c1=S ?
RGS4 pot: -12*; RGS4 block: inactive; MrgX1 ag: inactive; MrgX1 allo act: inactive; MrgX1 antag: inactive; RGS4 act valid: 58*; M3R Ca counter: 84*

What do the screens show for `NC(=O)c1c(/N=C/c2cccnc2)sc2c1CCCC2`?
RGS4 pot: inactive; RGS4 block: inactive; MrgX1 ag: inactive; MrgX1 allo act: inactive; MrgX1 antag: inactive

Results for c1ccc(Cn2c(-c3ccccc3)c[n+]3c2SCCC3)cc1 ?
RGS4 pot: -11*; RGS4 block: inactive; MrgX1 ag: inactive; MrgX1 allo act: inactive; MrgX1 antag: inactive; RGS4 act valid: 92*; M3R Ca counter: 89*

Bioassay records (PubChem BioAssay)
